In the library only some 5.9% were active in any assay of this set; here they are far more common.
KDM4C inh: inhibitors of human demethylase GASC-1 KDM4C. 96,000 compounds, 0.15% hits. Q9H3R0. inhibition, % at 12.5 µM. GST-KDM4C 2-372, H3K9me3 peptide, LANCE TR-FRET;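 active means mean replicate inhibition above about 25%, with at least 55% of replicates also reaching it, limit read from the data, passing the limit was not always enough; inconclusive means only one of those two conditions met; inactive means neither condition met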
Target sequence (Q9H3R0 2-372 limits assumed): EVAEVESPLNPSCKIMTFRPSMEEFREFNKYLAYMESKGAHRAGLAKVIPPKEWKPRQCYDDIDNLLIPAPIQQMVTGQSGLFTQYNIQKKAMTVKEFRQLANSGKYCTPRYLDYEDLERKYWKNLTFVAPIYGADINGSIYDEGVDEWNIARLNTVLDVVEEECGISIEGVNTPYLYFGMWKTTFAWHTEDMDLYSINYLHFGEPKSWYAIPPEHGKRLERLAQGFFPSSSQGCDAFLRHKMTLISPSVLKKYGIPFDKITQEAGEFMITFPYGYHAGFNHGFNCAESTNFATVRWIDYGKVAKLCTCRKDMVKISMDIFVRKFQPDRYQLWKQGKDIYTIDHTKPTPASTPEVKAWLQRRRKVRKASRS
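Material: GST-tagged GASC-1 (JMJD2C) catalytic fragment, aa 2-372 / Quantity: enzyme final amount 10 nM / Medium: HEPES buffer, pH 7.5, plus ascorbate / Doses: one test concentration per compound / Incubation: 30 min reaction, 60 min detection, RT / Measured by: LANCE TR-FRET / Read-out: inhibition from TR-FRET ratio decrease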
T cruzi growth-1: blocks T. cruzi growth in NIH3T3 culture; T. cruzi beta-gal in NIH3T3, GalScreen luminescence, 90 h; 77,000 compounds, 5.9% hits; inhibition, % at 8.34 µM; AID 624255;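 active means mean inhibition above about 93%, with at least 55% of replicates each passing it, limit read from the data, passing the limit was not always enough; inconclusive means only one of those two conditions holds; inactive means neither condition holds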
Pf Dd2 inh: inhibitors of Plasmodium falciparum Dd2 growth; AID 1159554; P. falciparum Dd2 growth, SYBR Green, 72 h; hits give low values; 94,000 compounds, 2.3% hits; activity change, % at 10 µM; in the data active means activity change below about -80%; inconclusive means no clear call, values can overlap the other calls
IDH1 R132H inh: blocks human IDH1 R132H reductase activity | diaphorase/resazurin fluorescence, 60 min | O75874 | inhibition, % at 10 µM | 70,000 compounds, 0.18% hits; in the data active means inhibition above about 34%; inconclusive means no clear call, values can overlap the other calls; inactive means below about 11%;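 further: 0% = DMSO and 100% = no enzyme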
T cruzi growth-2: blocks T. cruzi growth in NIH3T3 host cells | shares compounds with T cruzi growth-1 | T. cruzi beta-gal in NIH3T3, GalScreen luminescence, 90 h | inhibition, % at 8.35 µM | 5,600 compounds, 72% hits;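 active means mean replicate inhibition above about 95% and at least 55% of replicates individually reaching it, limit read from the data; inconclusive means only one of the two criteria is met; inactive means neither criterion is met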
T cruzi growth-3: blocks T. cruzi growth in NIH3T3 host cells; shares compounds with T cruzi growth-1; T. cruzi beta-gal in NIH3T3, GalScreen luminescence, 90 h; inhibition, % at 2.09 µM; 5,600 compounds, 21% hits; AID 651740;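 active means mean inhibition above about 95%, with at least 55% of replicates also reaching it, limit read from the data; inconclusive means meets just one of the two conditions; inactive means meets neither condition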;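 further: plate controls were neutral control median for no effect and positive control median for full effect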
NIH3T3 tox: cytotoxicity in mouse NIH/3T3 fibroblasts; NIH/3T3 viability, CellTiter-Glo ATP luminescence, 90 h; cytotoxicity (signal decrease), % at 8.35 µM; 5,600 compounds, 14% hits; shares compounds with T cruzi growth-1;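 active means mean signal decrease across replicates above about 35% based on untreated-well scatter, with enough replicates individually passing, limit read from the data; inconclusive means no rule stated though some were filed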;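 further: 0% = median of neutral control wells and 100% = median of positive control wells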
3T3 cytotox 2: cytotoxicity in mouse NIH/3T3 fibroblasts; inhibition, % at 24.9 µM; 5,600 compounds, 56% hits; shares compounds with T cruzi growth-1; AID 651744; NIH/3T3 viability, CellTiter-Glo ATP luminescence, 90 h;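 active means mean loss of cell viability signal at or above a set limit, and enough replicates individually reaching it; inconclusive means meets only the mean limit or only the replicate share; inactive means meets neither condition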;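 further: 0% = median of neutral control wells and 100% = median of positive control wells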
Starred values were filed as active, the others as inactive; ? = inconclusive; · = no result shown.

SMILES | KDM4C inh | T cruzi growth-1 | Pf Dd2 inh | IDH1 R132H inh | T cruzi growth-2 | T cruzi growth-3 | NIH3T3 tox | 3T3 cytotox 2
C/C=C/c1ccc2c(c1)O[C@@H](CN(C)Cc1ccccc1F)[C@@H](C)CN([C@H](C)CO)S2(=O)=O | 2 | 119* | -6 | 0 | 105* | 80 | 0 | 105*
C[C@@H]1CCCCO[C@H](CN(C)C(=O)CCC(F)(F)F)[C@H](C)CN([C@H](C)CO)C(=O)c2cc(NS(=O)(=O)c3ccc(Cl)cc3)ccc2O1 | -1 | 101* | -65 | 0 | 100* | 61 | 18 | -4
COCC(=O)N1CC[C@@H]2[C@H]1c1cc(-c3cccc(F)c3)ccc1N(C)[C@H]2CO | 1 | 102* | 25 | · | 107* | 77 | -5 | 4
Cc1cccc(-c2ccc([C@@H]3[C@H]4CN(CCC(F)(F)F)CCCCN4[C@H]3CO)cc2)c1 | -2 | 99* | -12 | · | 103* | 85 | 41* | 105*
N#C[C@H]1[C@@H](c2ccc(/C=C/c3ccccc3)cc2)[C@@H](CO)N1C(=O)C1CCCCC1 | -1 | 98* | -25 | · | 96* | ? | 15 | 90*
CCCNC(=O)[C@@H]1[C@@H](CO)[C@@H]2Cn3c(ccc(-c4cccc(F)c4)c3=O)[C@H]1N2C(=O)c1ccccn1 | 0 | 103* | 12 | · | ? | 27 | -20 | -1
O=C(c1ccc(F)cc1)N1CCCCN2[C@@H](CO)[C@H](c3ccc(C#CC4(O)CCCC4)cc3)[C@@H]2C1 | 2 | 62 | -3 | · | · | · | · | ·
C[C@H]1CCCCO[C@H](CN(C)C)[C@@H](C)CN([C@@H](C)CO)C(=O)c2cc(NC(=O)CCCCCC(=O)Nc3ccccc3N)ccc2O1 | -1 | 97* | 41 | · | 102* | 17 | 8 | 17
COc1ccc(C(C)(C)C)cc1NC(=S)Nc1ccc(S(=O)(=O)Nc2ncccn2)cc1 | · | · | · | 0 | · | · | · | ·
CN1[C@@H]2c3ccc(C4=CCCCC4)c(=O)n3C[C@@H]2[C@@H](CO)[C@@H]1C(=O)NCc1ccccc1 | 3 | 103* | -9 | · | 96* | 30 | 10 | 7
COc1ccc(NC(=O)Nc2ccc3c(c2)C(=O)N([C@@H](C)CO)C[C@@H](C)[C@@H](CN(C)Cc2ccc4c(c2)OCO4)OCCCC[C@H](C)O3)cc1 | -1 | 79 | -70 | · | · | · | · | ·
Cc1ccc(OCC(=O)Nc2nc(C)cc(C)n2)cc1 | · | · | · | 1 | · | · | · | ·
C[C@@H]1CCCCO[C@@H](CN(C)Cc2ccc3c(c2)OCO3)[C@H](C)CN([C@@H](C)CO)C(=O)c2cc(NS(=O)(=O)c3ccc(Cl)cc3)ccc2O1 | 0 | 34 | 1 | · | · | · | · | ·
C/C=C/c1ccc([C@@H]2[C@@H](CO)N(C(=O)CC)[C@H]2CNC(=O)CC2CC2)cc1 | -1 | 20 | 20 | · | · | · | · | ·
C[C@@H]1CN([C@@H](C)CO)C(=O)c2cc(NC(=O)Nc3ccc4c(c3)OCO4)ccc2O[C@@H](C)CCCCO[C@H]1CN(C)C | 0 | 100* | 9 | -1 | 112* | 8 | -3 | 6
CN(C)CC(=O)Nc1ccc2c(c1)[C@@H]1C[C@H](CC(=O)N3CCc4ccccc4C3)O[C@H](CO)[C@@H]1O2 | 3 | 3 | -7 | -2 | · | · | · | ·
CCCNC(=O)N(C)C[C@H]1Oc2cc(C#CCC(C)C)ccc2S(=O)(=O)N([C@@H](C)CO)C[C@@H]1C | -2 | 106* | -27 | -3 | 100* | 31 | 16 | 28*
COc1cccc(S(=O)(=O)N(C)C[C@@H]2OCc3ccccc3-c3ccccc3C(=O)N([C@@H](C)CO)C[C@@H]2C)c1 | 0 | 105* | -66 | · | 30 | -1 | -4 | 8
COc1ccc(C#Cc2cnc3c(c2)C(=O)N([C@@H](C)CO)C[C@H](C)[C@@H](CN(C)C)O3)cc1 | 4 | 49 | -42 | 0 | · | · | · | ·

Assay outcomes: PubChem BioAssay, Broad Institute
